Data: PubChem BioAssay
Records with an inconclusive call do not appear.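 The calls were made as follows, unless noted: active = RAM network inhibition above 8.4% in each of two replicates, 3 SD over the compound average; inconclusive = above 8.4% inhibition in only one replicate; inactive = 8.4% inhibition or less in each replicate.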

What was measured:
[1] = S. cerevisiae growth inhibition in permissive medium (OD615), pilot counter-assay for S. cerevisiae lifespan shortening project, permissive growth control (AID 705;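 active = growth inhibition above 25% in both replicates, a cutoff set 3 SD above the mean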); settings: OD615, 24 h, at 10 µM, stronger effect = higher value
Method in brief: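 Timing: 24 h exposure, 30 °C / Material: Saccharomyces cerevisiae strain carrying genetically modified DeaD replicative-lifespan system / Signal: OD at 615 nm / Compound: 10 µM single dose, 0.25% DMSO / Medium: SC raffinose/galactose permissive medium / Evaluation: reduction in yeast growth (OD615)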

[2] = S. cerevisiae growth inhibition in restrictive medium, OD615, pilot screen, restrictive growth control, yeast lifespan reduction project (AID 706;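 active = growth inhibition above a set limit, 3 SD over mean compound inhibition, in both replicates, cut at about 43% in these data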;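 also: modified DeaD lifespan yeast strain shifted to restrictive glucose medium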); settings: OD615, 48 h, at 10 µM, stronger effect = higher value
Method in brief: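 System: Engineered S. cerevisiae DeaD strain | Detection: OD615 | Buffer or medium: CSMM-D glucose medium | Doses: 10 µM compound, 0.25% DMSO | Timing: 4 h pre-growth plus 48 h compound exposure, 30 °C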

[3] = doxorubicin toxicity protection in MRP-1 cells – H69AR cells, CellTiter-Glo, duplicate, MRP-1 activator project, pilot screen (AID 807;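 active = viability increase at or above a cutoff of the median across tested compounds plus 3 SD, cut at about 8.5% in these data, passing the limit was not always enough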;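 also: compound pretreatment 18-22 h then 72 h combined with doxorubicin; 0% = doxorubicin alone and 100% = vehicle without doxorubicin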); settings: H69AR viability with doxorubicin, CellTiter-Glo luminescence; at 10 µM; stronger effect = higher value
[4] = viability of HCT116 without oncogenic beta-catenin – human colon tumor cells, pilot screen (AID 823;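 active = cell viability at or below a set limit in both duplicate runs, the limit being the all-compound median minus 4 SD, cut at about 23% in these data, passing the limit was not always enough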;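 also: 0% = wells killed by 20 µM Hyamine and 100% = untreated DMSO cell wells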); settings: HCT116 beta-catenin knockout viability, CellTiter-Glo, 60 h; at 10 µM; stronger effect = lower value
[5] = viability of PTEN-null HCT116 cells – cell-based, HCT116 clonal line, CellTiter-Glo, pilot screen (AID 824;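 active = viability at or below 27.92% in each of two runs, the all-compound median minus 4 SD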;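 also: 0% = 20 µM Hyamine control and 100% = vehicle cell control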); settings: HCT116 PTEN-deleted viability, 60 h, at 10 µM, stronger effect = lower value
[6] = RAM pathway blockade in budding yeast – dse1pr::URA3 reporter, 5-FOA selection, pilot screen (AID 869;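 active = inhibition over a set limit, the all-compound mean plus 3 SD, in both replicate runs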;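 also: 0% = DMSO wells with no growth and 100% = 10 µM 1-NA-PP1 with full growth; RAM network block rescues cells from 5-FOA so hits raise OD615 growth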); settings: S. cerevisiae dse1pr::URA3 5-FOA growth, OD615, 2 d; at 10 µM; stronger effect = higher value; strain carries analog-sensitive mutant Cbk1 kinase
[7] = RAM signaling pathway blockade in yeast – S. cerevisiae, Pdr1DBD-CYC8 efflux-inhibited sensitized strain, primary screen (AID 1298);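 also: 0% = DMSO untreated cells without growth and 100% = 10 µM 1-NA-PP1 full growth; higher means more yeast growth rescued from 5-FOA killing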; settings: S. cerevisiae cbk1-as DSE1-URA3 strain, 5-FOA growth OD615, 2 d; at 50 µM; stronger effect = higher value

O=C1c2ccccc2C(=O)N1CCC(=O)N1CCCc2ccccc21
inactive: growth inhibition [1] -19.9% | growth inhibition [2] -13.7% | viability increase [3] -0.26% | viability [4] 93.8% | viability [5] 96.8% | inhibition [6] 2.32% | RAM network inhibition [7] 7.36%

C=CCNC(=O)C1CC(=O)N(c2ccc(Br)cc2)C1 (stereo not given)
inactive: growth inhibition [1] -16.9% | growth inhibition [2] -14.1% | viability increase [3] -1.65% | viability [4] 95.5% | viability [5] 95.3% | inhibition [6] 0.655% | RAM network inhibition [7] 0.56%

COCC(=O)Nc1cc(C)c2c(=O)oc3ccccc3c2n1
inactive: growth inhibition [1] 1.37% | growth inhibition [2] 5.79% | viability increase [3] -1.64% | viability [4] 96% | viability [5] 94% | inhibition [6] -0.92% | RAM network inhibition [7] 2.67%

N#Cc1cnn(CC2CCCCC2)c1N
inactive: growth inhibition [1] -15.6% | growth inhibition [2] -8.75% | viability increase [3] -0.89% | viability [4] 89.4% | viability [5] 93.2% | inhibition [6] 1.57% | RAM network inhibition [7] 3.68%

O=C(CSc1nnc(-c2ccccc2)o1)Nc1ccccc1F
inactive: growth inhibition [1] -5.54% | growth inhibition [2] -2.1% | viability increase [3] -3.62% | viability [4] 37.7% | viability [5] 38% | inhibition [6] 2.13% | RAM network inhibition [7] 8.53%

Cc1ccc(C)c2[nH]c(=O)c(CCNC(=O)C(C)C)cc12
inactive: growth inhibition [1] -14.5% | growth inhibition [2] -18.6% | viability increase [3] -0.31% | viability [4] 102% | viability [5] 104% | inhibition [6] 1.83% | RAM network inhibition [7] 2.82%

COCCNC(=O)c1cc2c(=O)n(C)c3ccccc3c2n1C
inactive: growth inhibition [1] -11.1% | growth inhibition [2] -7.54% | viability increase [3] -4.57% | viability [4] 84.4% | viability [5] 84.4% | inhibition [6] 2.69% | RAM network inhibition [7] 0.36%

O=C(COC(=O)c1ccco1)Nc1ccc(Br)cc1
inactive: growth inhibition [1] -15.4% | growth inhibition [2] -14.3% | viability increase [3] -1.81% | viability [4] 93.5% | viability [5] 99.3% | inhibition [6] 1.45% | RAM network inhibition [7] 2.21%

COc1ccc2nc(N3CCCC(C(=O)NCCCN4CCN(C)CC4)C3)sc2c1 (stereo not given)
inactive: growth inhibition [1] -5.12% | growth inhibition [2] -11.4% | viability increase [3] -2.35% | viability [4] 96.9% | viability [5] 89.5% | inhibition [6] 1.98% | RAM network inhibition [7] 8.59%

O=C(Nc1ccon1)c1cccc(C(F)(F)F)c1
inactive: growth inhibition [1] -9.21% | growth inhibition [2] -5.36% | viability increase [3] 2.41% | viability [4] 104% | viability [5] 101% | inhibition [6] 0.075% | RAM network inhibition [7] 0.62%

COC(=O)c1ccc(CSc2nc3c(c(=O)n2-c2ccc(F)cc2)SCC3)o1
inactive: growth inhibition [1] -7.83% | growth inhibition [2] -16.6% | viability increase [3] -3.02% | viability [4] 83.7% | viability [5] 81.3% | inhibition [6] 1.3% | RAM network inhibition [7] 1.52%

CC(=O)Nc1ccc(S(=O)(=O)Nc2nc(C)cc(-n3nc(C)cc3C)n2)cc1
inactive: growth inhibition [1] -8.39% | growth inhibition [2] -6.55% | viability increase [3] -1.84% | viability [4] 102% | viability [5] 102% | inhibition [6] 1.25% | RAM network inhibition [7] 2.89%

O=C(O)c1ccccc1C(=O)c1cccs1
inactive: growth inhibition [1] -14.9% | growth inhibition [2] -17.1% | viability increase [3] -0.3% | viability [4] 101% | viability [5] 92.5% | inhibition [6] 0.54% | RAM network inhibition [7] 1.05%

NC(=O)CSc1oc(-c2ccc(F)cc2)nc1S(=O)(=O)c1ccccc1
inactive: growth inhibition [1] -6.54% | growth inhibition [2] -10.7% | viability increase [3] -4.42% | viability [4] 92.7% | viability [5] 87.8% | inhibition [6] 0.73% | RAM network inhibition [7] 1.45%

CC(=O)c1sc(N2C(=O)c3oc4ccccc4c(=O)c3C2c2ccc(C)o2)nc1C (stereo not given)
inactive: growth inhibition [1] 3.87% | growth inhibition [2] 6.34% | viability increase [3] -3.31% | viability [4] 96.1% | viability [5] 94.3% | inhibition [6] 1.98% | RAM network inhibition [7] -0.52%
